23 sequences from the EternaBench riboswitch data can be followed below.

For data set [1], the system named is MS2 coat protein. In words: apparent Kd, MS2 coat protein; higher = weaker binding; RNA-MaP array; tryptophan 2.4 mM where present. In outline: (§1)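 The apparent Kd is the median of filtered binding-curve fits, one per cluster, to green signal normalised to red-channel RNA signal and control-cluster median Fmax. The clusters were on Illumina sequencing chips, and stalled E. coli RNA polymerase had transcribed the designs on them. Titration used SNAP-549-labelled MS2 coat protein from 0.7 or 1.5 nM, doubling to 3 µM, without and then with constant ligand, in 100 mM Tris-HCl pH 7.5, 80 mM KCl, 4 mM MgCl2, BSA, DTT, yeast tRNA and Tween-20.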

The subject of data set [2] is MS2 coat protein. The data set can be described thus: apparent Kd, MS2 coat protein; higher = weaker binding; RNA-MaP array; theophylline 2 mM where present. The procedure, abridged:
as §1

[3] abbreviates: designed as: OFF switch for tryptophan, no ligand.
Where [4] appears, read: ligand present: tryptophan, designed as: OFF switch for tryptophan.
Setting [5] is: designed as: ON switch for tryptophan, no ligand.
Setting [6] is: ligand present: tryptophan, designed as: ON switch for tryptophan.
[7] abbreviates: designed as: OFF switch for theophylline, no ligand.
Where [8] appears, read: ligand present: theophylline, designed as: OFF switch for theophylline.
Where [9] appears, read: designed as: ON switch for theophylline, no ligand.
The mark [10] stands for this setting: ligand present: theophylline, designed as: ON switch for theophylline.

Turning to “UAUUAUCAGUCGGCCGCCACUGACACAUGAGGAUCACCCAUGUAAUUUGGGUUAUAUAUAAAUUACAGGACCGGGACAAAUGCUA”, the entries for the “apparent Kd” value in the data set on MS2 coat protein [1] (setting [3]) and in the data set with MS2 coat protein [1] (setting [4]) were 341 nM and 280 nM, respectively.

As to “UCGGACAUGAGGAUCACCCAUGUAAAUCCUCGAGGACCGGUACGGCCGCCACUCGAACGAGUGGCACGCGAGUGCGCACUCGCGU”, the apparent Kd (commonly the concentration giving half-maximal binding under the conditions of the assay) with MS2 coat protein [1] (setting [5]) was determined as 30.9 nM; in the data set with MS2 coat protein [1] (setting [6]), 27.7 nM.

In the case of “AAUCAUGAAAACAUGACAUGAGGAUCACUCCGAGGACCGGUACGGCCGCCACUCGCGAGGAGGCGGACAUGAGGAUCACCCAUGU”, the “apparent Kd” value in the data set with MS2 coat protein [1] (setting [5]) turned out to be 254 nM; with MS2 coat protein [1] (setting [6]) it was 66.3 nM.

Take “GAUAUGGAAACAUGUCAGAUCCUUACCGGUCGAGGACCGGUACGGCCGCCACUCGAAAACGAGGAACAUGAGGAUCACCCAUGUA”: the “apparent Kd” value in the data set with MS2 coat protein [1] (setting [3]) was determined as 49.7 nM; with MS2 coat protein [1] (setting [4]), 87.5 nM.

With “AUGGAGACCUCGGCCGCCACUCUCCAUGAGGAUCUCCCAUGUAACAUGAGGAUCACCCAUGUGCUGAGGACCGGGAGGUCCUGAA”, the “apparent Kd” value in the data set with MS2 coat protein [1] (setting [5]) was found to be 10.6 nM; in the data set on MS2 coat protein [1] (setting [6]) it was 12 nM.

Turning to “UUCUUUAAGUCGGCCGCCACUGAAACAUGAGGAUCACCCAUGUAAAUUUGGGAGUAGGUAUAUUACAGGACCGGGACUAUAGUAA”, the “apparent Kd” value in the data set on MS2 coat protein [1] (setting [3]) is 29.9 nM; with MS2 coat protein [1] (setting [4]) it was 54.8 nM.

In the case of “CGCGGUUGAGAUGGGCCUUUGAUAAGUCUGCGAGGACCGGUACGGCCGCCACUCGAGGACAUGAGGAUCACCCAUGUACUUCGCG”, the results for the “apparent Kd” value with MS2 coat protein [1] (setting [3]) and in the data set on MS2 coat protein [1] (setting [4]) were 47.3 nM and 17.8 nM, respectively.

Regarding “GUCUUGGGAUCGGCCGCCACUACAUGAGGAUCACCCAUGUGGACAAAUAGGGUUUUUAAGCUCGGUAGGACCGGGAUUCGGACAU”, the “apparent Kd” value was found to be 12.9 nM in the data set with MS2 coat protein [1] (setting [3]) and 56.9 nM in the data set with MS2 coat protein [1] (setting [4]).

On to “AAUGUAUGCCACAUGAGGAUCACCCAUGUGCGAGGACCGGUACGGCCGCCACUCGGUCGGUGGUUAAUGAAGAUAUACAAUAAUG”, for which the “apparent Kd” value in the data set on MS2 coat protein [1] (setting [3]) came out at 11.5 nM; in the data set on MS2 coat protein [1] (setting [4]), 15.5 nM.

For the sequence “AACAUGAGGAUCACCCAUGUCCUCAUGAUUCGAGGACCGGUACGGCCGCCACUCGGUCCUCGCGAGGAGGAGUCAAAGACUCCAA”, the “apparent Kd” value was found to be 178 nM in the data set with MS2 coat protein [1] (setting [5]) and 393 nM with MS2 coat protein [1] (setting [6]).

Take “CAAUAAGUACCGGUCCUCAGAUCCUCAUGACGAGGACCGGUACGGCCGCCACUCGAAACAUGAGGAUCACCCAUGUAAUAAUAAC”: the results for the “apparent Kd” value in the data set on MS2 coat protein [1] (setting [3]) and in the data set with MS2 coat protein [1] (setting [4]) were 40.9 nM and 30.5 nM, respectively.

Consider “UGUCGGCGUAAGUUGGCAUGUCUUGCUGGUCGAGGACCGGUACGGCCGCCACUCGAUCCUUCGCACAUGAGGAUCACCCAUGUUG”, for which the “apparent Kd” value in the data set on MS2 coat protein [1] (setting [5]) stood at 18.3 nM; in the data set on MS2 coat protein [1] (setting [6]), 17.1 nM.

As to “ACACAUGAGGAUCACCCAUGUUGAGGAACACGAGGACCGGUACGGCCGCCACUCGACACAUGAGGAUCACCCAUGUGAUCACCCA”, the results for the “apparent Kd” value with MS2 coat protein [1] (setting [5]) and in the data set on MS2 coat protein [1] (setting [6]) were 141 nM and 169 nM, respectively.

As for “GAUGAACUAUUUGAUACCAGACUACAUGAGGAUCACCCAUGUGUGUUUAUACUUCAGUCAGUCCCUUGGCAGCAAAUAGUUUAUC”, the “apparent Kd” value with MS2 coat protein [2] (setting [7]) turned out to be 147 nM; in the data set on MS2 coat protein [2] (setting [8]), 306 nM.

As to “ACAUGAGGAUCACCCAUGUUCCUCUUUGAUACCAGUGAGUUGUUUCGCCCUUGGCAGCGAGUGUUUGUUUUUUUGUUUUGUUUGG”, the “apparent Kd” value was found to be 215 nM with MS2 coat protein [2] (setting [7]) and 288 nM in the data set with MS2 coat protein [2] (setting [8]).

With “AGCGACAUGCGUGAUACCAGCUACAUGAGGAUCACCCAUGUCAGUAGGAAACUGCUGUGUAGCCCUUGGCAGCACAGUGCAUGUC”, the entries for the “apparent Kd” value in the data set with MS2 coat protein [2] (setting [7]) and in the data set on MS2 coat protein [2] (setting [8]) were 34.9 nM and 38.6 nM, respectively.

For the sequence “UACAUGAGGAUCACCCAUGUAUGAAUAGAUACCAGAUAAAAUAAGGUCCCUUGGCAGCUAGUGAAUAAAGGGUGGGUAAAAUAAU”, the “apparent Kd” value in the data set with MS2 coat protein [2] (setting [7]) came to 9.22 nM; in the data set with MS2 coat protein [2] (setting [8]) it was 9.51 nM.

“AAGAAGUUUUGAUUUUUAUGAAGUAGUGAUACCAGUCAAGAAAGAGACCCUUGGCAGCGCAACAUGAGGAUCACCCAUGUAAGAA”: the “apparent Kd” value stood at 25.4 nM in the data set with MS2 coat protein [2] (setting [7]) and 27.2 nM in the data set on MS2 coat protein [2] (setting [8]).

On to “GUAUGGAAACAUACUAUGGUAUCGUGAGAUACCAGUACAGAAAUGUACCCUUGGCAGCUCGCGCAUACAUGAGGAUCACCCAUGU”, for which the “apparent Kd” value with MS2 coat protein [2] (setting [7]) turned out to be 18.1 nM; in the data set on MS2 coat protein [2] (setting [8]) it was 25.7 nM.

Regarding “UUUGAUAGAACAGAUACCAGCGUGUUAUAAAACAUGAGGAUCACCCAUGUAGUGAUCAAGCGCCCUUGGCAGCUGGUUUGUUAGG”, the “apparent Kd” value turned out to be 135 nM in the data set with MS2 coat protein [2] (setting [9]) and 182 nM in the data set with MS2 coat protein [2] (setting [10]).

As to “AUAAGGUAUCUGCUAUCCUCAUGAGCAGAUACCAGCUAGGAAACUAGCCCUUGGCAGCUGCAACAUGAGGAUCACCCAUGUAAUA”, the “apparent Kd” value with MS2 coat protein [2] (setting [7]) is 409 nM; with MS2 coat protein [2] (setting [8]) it was 92.3 nM.

“UAAAACAUGAGGAUCACCCAUGUAUUUGAUACCAGAGUGAUGAUCCUCCCUUGGCAGCAAAUAACGCAUUGAUUACAAUGCGAAA”: the “apparent Kd” value in the data set with MS2 coat protein [2] (setting [9]) was 42.8 nM; in the data set with MS2 coat protein [2] (setting [10]), 143 nM.

On to “AUGUCAUUGGUGCAGCUGUUAAAUGGCGAUACCAGCGUGGAAACACGCCCUUGGCAGCGCCAAAACAUGAGGAUCACCCAUGUUA”, for which the “apparent Kd” value in the data set with MS2 coat protein [2] (setting [7]) turned out to be 28 nM; in the data set with MS2 coat protein [2] (setting [8]), 83 nM.
